We go through five molecules from ChEMBL document CHEMBL4414579, “Natural Hydroxamate-Containing Siderophore Acremonpeptides A-D and an Aluminum Complex of Acremonpeptide D from the Marine-Derived Acremonium persicinum SCSIO 115” (J Nat Prod, 2019).

Holding throughout (type): functional, organism-based
Assay [1] deals with Bacillus thuringiensis. Kind of assay: Antibacterial activity against Bacillus thuringiensis BT01 up to 100 ug/ml by CLSI based method.
Assay [2] concerns Bacillus thuringiensis. Kind of assay: Antibacterial activity against Bacillus thuringiensis W102 up to 100 ug/ml by CLSI based method.
Assay [3] deals with Staphylococcus aureus. Kind of assay: Antibacterial activity against Staphylococcus aureus ATCC 29213 up to 100 ug/ml by CLSI based method.
Assay [4] concerns Staphylococcus aureus. As to the kind of experiment: Antibacterial activity against methicillin resistant Staphylococcus aureus shhs-A1 up to 100 ug/ml by CLSI based method. Summed up:
(§1)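 Both strains were clinical isolates. They were screened within a panel of nine bacteria and two Candida albicans strains, at concentrations up to 100 μg/mL, by a previously reported method.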

For another assay, the system named is Enterococcus faecalis. Kind of assay: Antibacterial activity against Enterococcus faecalis ATCC 29212 up to 100 ug/ml by CLSI based method.
A further assay concerns Acinetobacter baumannii. As to the kind of experiment: Antibacterial activity against Acinetobacter baumannii ATCC 19606 up to 100 ug/ml by CLSI based method. The following applies: ATCC 19606 = CIP 70.34 = JCM 6841.
The subject of a further assay is Klebsiella pneumoniae. Kind of assay: Antibacterial activity against Klebsiella pneumoniae ATCC 13883 up to 100 ug/ml by CLSI based method.
The test system of assay [5] is Escherichia coli. Kind of assay: Antibacterial activity against Escherichia coli ATCC 25922 up to 100 ug/ml by CLSI based method.
In assay [6] the test system is Escherichia coli. As to the kind of experiment: Antibacterial activity against drug-resistant Escherichia coli E11 up to 100 ug/ml by CLSI based method. In short, it runs like this: as §1
The test system of assay [7] is Candida albicans. Kind of assay: Antifungal activity against Candida albicans ATCC 96901. Summed up:
(§2)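 Tested against the yeast by a previously reported antimicrobial method, at concentrations up to 100 μg/mL.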

In assay [8] the test system is Candida albicans. Kind of assay: Antifungal activity against Candida albicans CMCC(F) 98001. Summed up:
as §2

The test system of assay [9] is Human alphaherpesvirus 1. Kind of assay: Antiviral activity against HSV-1 infected in African green monkey Vero cells assessed as inhibition of GFP expression after 72 hrs by GFP-based fluorescence microscopic analysis. The note with it: Human alphaherpesvirus 1, Vero. In short, it runs like this: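 Vero cells were infected at MOI 1.0 with recombinant HSV-1 carrying a GFP reporter. Cells were treated with compounds at 10 μM final or an equal amount of DMSO, with ganciclovir as positive control, and GFP was monitored by fluorescence microscopy. For EC50, infected cells were treated at several concentrations in triplicate, and viral load was measured by TCID50 at 72 h postinfection.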

For assay [10], the system named is Human alphaherpesvirus 1. As to the kind of experiment: Inhibition of UL42 gene transcription in HSV-1 infected in African green monkey Vero cells at 10 uM by qRT-PCR analysis. Summed up: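 Vero cells were infected with GFP-reporter HSV-1 at MOI 1.0, then exposed to compounds at 10 μM final or DMSO. Viral gene transcription was quantified by qRT-PCR, with ganciclovir as positive control and NTC as negative control.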
A general note: Real-time PCR tracks product formation cycle by cycle.

In general, EC50 refers to the concentration that produces a half-maximal response.

Active and inactive are the calls of the source. The rule behind the calls is not given here. Square brackets hold non-standard residues; d marks the D form. Peptide text beside a SMILES is read from it. Orn(N5-OH,N5-Ac) = CC(=O)N(O)CCC[C@H](N)C(=O)O

Turning to `CC(=O)N(O)CCC[C@@H]1NC(=O)[C@H](CCCN(O)C(C)=O)NC(=O)[C@H](Cc2ccccc2)NC(=O)[C@H](CC(C)C)NC(=O)[C@H](Cc2c[nH]c3ccccc23)NC(=O)[C@H](CCCN(O)C(C)=O)NC1=O` (cyclo(F[Orn(N5-OH,N5-Ac)][Orn(N5-OH,N5-Ac)][Orn(N5-OH,N5-Ac)]WL)), the outcome with Bacillus thuringiensis [1], with Bacillus thuringiensis [2], in the assay with Staphylococcus aureus [3], in the assay with Staphylococcus aureus [4], with Enterococcus faecalis and with Acinetobacter baumannii was inactive. Further, the result in the assay with Klebsiella pneumoniae, with Escherichia coli [5], with Escherichia coli [6], in the assay with Candida albicans [7] and in the assay on Candida albicans [8] was inactive. The half-maximal effective concentration (EC50) in the assay with Human alphaherpesvirus 1 [9] turned out to be 24 µM.

In the case of `Nc1nc2c(ncn2COC(CO)CO)c(=O)[nH]1` [GANCICLOVIR], in the assay on Human alphaherpesvirus 1 [9], the concentration giving a half-maximal response (EC50) stood at 0.025 µM. Besides, the inhibition result in the assay with Human alphaherpesvirus 1 [10] is “Active”.

As to `CC(=O)N(O)CCC[C@@H]1NC(=O)[C@H](CCCN(O)C(C)=O)NC(=O)[C@H](CCCN(O)C(C)=O)NC(=O)[C@H](Cc2ccccc2)NC(=O)[C@H](CC(C)C)NC(=O)[C@H](CO)NC1=O` (cyclo(F[Orn(N5-OH,N5-Ac)][Orn(N5-OH,N5-Ac)][Orn(N5-OH,N5-Ac)]SL)), the outcome in the assay on Bacillus thuringiensis [1], with Bacillus thuringiensis [2], in the assay with Staphylococcus aureus [3], in the assay on Staphylococcus aureus [4], in the assay with Enterococcus faecalis and in the assay on Acinetobacter baumannii was inactive. The outcome in the assay on Klebsiella pneumoniae, in the assay on Escherichia coli [5], in the assay with Escherichia coli [6], with Candida albicans [7] and in the assay on Candida albicans [8] was inactive. For the same molecule, the concentration giving a half-maximal response (EC50) with Human alphaherpesvirus 1 [9] stood at 16 µM. Also, the inhibition entry in the assay on Human alphaherpesvirus 1 [10] was “Active”.

For `CC(=O)N(O)CCC[C@@H]1NC(=O)[C@H](CCCN(O)C(C)=O)NC(=O)[C@H](Cc2ccccc2)NC(=O)[C@H](CC(C)C)NC(=O)[C@H](Cc2ccccc2)NC(=O)[C@H](CCCN(O)C(C)=O)NC1=O` (cyclo(FLF[Orn(N5-OH,N5-Ac)][Orn(N5-OH,N5-Ac)][Orn(N5-OH,N5-Ac)])), the outcome in the assay on Bacillus thuringiensis [1], in the assay with Bacillus thuringiensis [2], in the assay on Staphylococcus aureus [3], with Staphylococcus aureus [4], with Enterococcus faecalis and in the assay on Acinetobacter baumannii was inactive. Further, the outcome in the assay with Klebsiella pneumoniae, in the assay on Escherichia coli [5], with Escherichia coli [6], in the assay on Candida albicans [7] and in the assay on Candida albicans [8] was inactive. Also, the 50% effective concentration (EC50) in the assay with Human alphaherpesvirus 1 [9] was determined as 27 µM.

Take `CC(=O)N(O)CCC[C@@H]1NC(=O)[C@H](CCCN(O)C(C)=O)NC(=O)[C@H](CCCN(O)C(C)=O)NC(=O)[C@H](Cc2ccccc2)NC(=O)[C@H](CC(C)C)NC(=O)[C@H](C)NC1=O` (cyclo(ALF[Orn(N5-OH,N5-Ac)][Orn(N5-OH,N5-Ac)][Orn(N5-OH,N5-Ac)])): the outcome in the assay with Bacillus thuringiensis [1], in the assay on Bacillus thuringiensis [2], in the assay on Staphylococcus aureus [3], with Staphylococcus aureus [4], with Enterococcus faecalis and in the assay on Acinetobacter baumannii was inactive. For the same molecule, the result with Klebsiella pneumoniae, in the assay on Escherichia coli [5], with Escherichia coli [6], with Candida albicans [7] and in the assay with Candida albicans [8] was inactive. Moreover, the half-maximal effective concentration (EC50) in the assay with Human alphaherpesvirus 1 [9] is 8.7 µM. In addition, the inhibition entry with Human alphaherpesvirus 1 [10] is “Active”.
